The text below walks through data of ChEMBL document CHEMBL1287679, “Tuning hydrophobicity of highly cationic tetradecameric Gramicidin S analogues using adamantane amino acids” (Bioorg Med Chem, 2010).

Molecules are shown by their SMILES. Values after ≈ are worked out from the molar mass of the structure shown.

As a reminder, the MIC is the smallest concentration in the dilution series that meets the test's criterion for growth inhibition. Read a low MIC as inhibition by little substance.

In data set [1] the test system is Staphylococcus epidermidis. Description: Antimicrobial activity against Staphylococcus epidermidis ATCC 12228 by broth dilution method. The data set is classed as functional. The essentials: (§1)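 Stored at −70 °C, grown at 35 °C on Columbia sheep-blood agar, then suspended in physiological saline to OD 0.1 AU at 595 nm and diluted 100× in saline. 2 µL inoculum was added to 50 µL cation-adjusted Mueller Hinton II broth. Peptides in methanol (4 g/L stock) were diluted in water, then two-fold in broth (64–1 mg/L). Incubation was 35 °C for 24–48 h. MIC is the lowest concentration inhibiting growth.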
On the technique in general: In broth dilution the organism is exposed to a series of concentrations in liquid medium.

The subject of data set [2] is Staphylococcus aureus. The data set is described as follows: Antimicrobial activity against Staphylococcus aureus ATCC 29213 by broth dilution method. The format is functional. The essentials:
(§2)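 Frozen (−70 °C) stocks grown at 35 °C on Columbia sheep-blood agar, suspended in physiological saline to OD595 0.1, diluted 100×; 2 µL inoculum into 50 µL cation-adjusted Mueller Hinton II broth in 96-well plates. Peptides dissolved in methanol (4 g/L), diluted in water, two-fold serial dilutions in broth (64–1 mg/L). Incubation at 35 °C, 24–48 h; MIC = lowest concentration inhibiting growth.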

The subject of the next data set is Pseudomonas aeruginosa. Description: Antimicrobial activity against Pseudomonas aeruginosa ATCC 27853 by broth dilution method. The data set is classed as functional. The essentials:
as §1

The subject of another data set is Escherichia coli. Description: Antimicrobial activity against Escherichia coli ATCC 25922 by broth dilution method. The data set is classed as functional. The essentials: as §1
The next data set has as its system Bacillus cereus. Description: Antimicrobial activity against Bacillus cereus ATCC 11778 by broth dilution method. The format is functional. The essentials: as §1
The test system of a further data set is Enterococcus faecalis. Description: Antimicrobial activity against Enterococcus faecalis ATCC 29212 by broth dilution method. The data set is classed as functional. The essentials: as §1
The test system of data set [3] is Staphylococcus aureus. Description: Antimicrobial activity against community acquired methicillin-resistant Staphylococcus aureus isolate 1110301146 by broth dilution method. The data set is classed as functional. The essentials:
as §2

For data set [4], the system named is Staphylococcus aureus. The data set is described as follows: Antimicrobial activity against methicillin-resistant Staphylococcus aureus isolate 1110301981 by broth dilution method. The data set is classed as functional. The essentials:
as §2

For data set [5], the system named is Staphylococcus aureus. Description: Antimicrobial activity against methicillin-resistant Staphylococcus aureus N229 by broth dilution method. The format is functional. The essentials: as §2
For data set [6], the system named is Staphylococcus aureus. The data set is described as follows: Antimicrobial activity against methicillin-resistant Staphylococcus aureus N133 by broth dilution method. The format is functional. The essentials: as §2
Data set [7] has as its system Staphylococcus aureus. The data set is described as follows: Antimicrobial activity against methicillin-resistant Staphylococcus aureus ATCC 49775 by broth dilution method. The format is functional. The essentials:
as §2

For data set [8], the system named is Staphylococcus aureus. Description: Antimicrobial activity against methicillin-resistant Staphylococcus aureus ATCC 43300 by broth dilution method. The data set is classed as functional. The essentials:
as §2

The nature of data set [9]: Toxicity in Erythrocyte assessed as concentration required to achieve 100% hemolysis after 4 hrs. The format is cell-based. The essentials: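 Heparinized fresh blood was centrifuged (1000g, 10 min, 10 °C). Erythrocytes were washed three times in 0.85% saline and diluted to a 1/25 packed volume. Peptides were prepared as a 1.5 mM stock in 30% DMSO/0.5 mM saline and serially two-fold diluted in triplicate rows. 1% Triton-X served as the full-lysis control. Incubation was 37 °C for 4 h, then centrifugation; supernatant was read. Value is the concentration giving 100% lysis.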

Data set [10] is described as follows: Therapeutic index, concentration required to achieve 100% hemolysis in erythrocyte to MIC for Staphylococcus aureus ATCC 29213. As to conditions: erythrocytes; read-out: Ratio. The essentials:
(§3)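 Therapeutic index was taken as the concentration for 100% haemolysis divided by MIC for the given strain.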

Data set [11] in a line: Therapeutic index, concentration required to achieve 100% hemolysis in erythrocyte to MIC for Escherichia coli ATCC 25922. The note with it: erythrocytes. The essentials: as §3

For `CC(C)C[C@@H]1NC(=O)[C@H](CCCN)NC(=O)[C@H](C23CC4CC(CC(C4)C2)C3)NC(=O)[C@H](CCCN)NC(=O)[C@@H]2CCCN2C(=O)[C@@H](Cc2ccccc2)NC(=O)[C@H](CCCN)NC(=O)[C@H](CC(C)C)NC(=O)[C@H](CCCN)NC(=O)[C@H](C23CC4CC(CC(C4)C2)C3)NC(=O)[C@H](CCCN)NC(=O)[C@@H]2CCCN2C(=O)[C@@H](Cc2ccccc2)NC(=O)[C@H](CCCN)NC1=O`, the minimal inhibitory concentration (MIC) is 8 µg/mL (≈ 4.49 µM) in data set [1]; 8 µg/mL (≈ 4.49 µM) with Staphylococcus aureus [2]; 16 µg/mL (≈ 8.98 µM) against Pseudomonas aeruginosa; 16 µg/mL (≈ 8.98 µM) against Escherichia coli; 2 µg/mL (≈ 1.12 µM) in the data set on Bacillus cereus; 8 µg/mL (≈ 4.49 µM) in the data set with Enterococcus faecalis. In addition, the minimal inhibitory concentration (MIC) with Staphylococcus aureus [3], in the data set on Staphylococcus aureus [4], in the data set on Staphylococcus aureus [5], in the data set with Staphylococcus aureus [6], in the data set with Staphylococcus aureus [7] and against Staphylococcus aureus [8] was 8 µg/mL (≈ 4.49 µM) each time. Moreover, the Activity in data set [9] was 31.3 µM. The selectivity ratio in data set [10] was 3.9; in [11], 2.
As to `NCCC[C@@H]1NC(=O)[C@H](CC23CC4CC(CC(C4)C2)C3)NC(=O)[C@H](CCCN)NC(=O)[C@H](C23CC4CC(CC(C4)C2)C3)NC(=O)[C@H](CCCN)NC(=O)[C@@H]2CCCN2C(=O)[C@@H](Cc2ccccc2)NC(=O)[C@H](CCCN)NC(=O)[C@H](CC23CC4CC(CC(C4)C2)C3)NC(=O)[C@H](CCCN)NC(=O)[C@H](C23CC4CC(CC(C4)C2)C3)NC(=O)[C@H](CCCN)NC(=O)[C@@H]2CCCN2C(=O)[C@@H](Cc2ccccc2)NC1=O`, the minimal inhibitory concentration (MIC) in data set [1] turned out to be 32 µg/mL (≈ 16.3 µM); against Staphylococcus aureus [2], 64 µg/mL (≈ 32.5 µM); in the data set with Pseudomonas aeruginosa it was 64 µg/mL (≈ 32.5 µM); in the data set with Escherichia coli, 64 µg/mL (≈ 32.5 µM); with Bacillus cereus, 2 µg/mL (≈ 1.02 µM); against Enterococcus faecalis, 32 µg/mL (≈ 16.3 µM). Further, the MIC against Staphylococcus aureus [3], in the data set on Staphylococcus aureus [4], against Staphylococcus aureus [5], in the data set with Staphylococcus aureus [6], in the data set on Staphylococcus aureus [7] and in the data set with Staphylococcus aureus [8] was 32 µg/mL (≈ 16.3 µM) in each case. For the same compound, the Activity in [9] amounted to 7.8 µM. Moreover, the selectivity ratio in data set [10] amounted to 0.1; in [11], 0.12.
For the compound `CC(C)C[C@@H]1NC(=O)[C@H](CCCN)NC(=O)[C@H](C(C)C)NC(=O)[C@H](CCCN)NC(=O)[C@@H]2CCCN2C(=O)[C@@H](Cc2ccccc2)NC(=O)[C@H](CCCN)NC(=O)[C@H](CC23CC4CC(CC(C4)C2)C3)NC(=O)[C@H](CCCN)NC(=O)[C@H](C23CC4CC(CC(C4)C2)C3)NC(=O)[C@H](CCCN)NC(=O)[C@@H]2CCCN2C(=O)[C@@H](Cc2ccccc2)NC(=O)[C@H](CCCN)NC1=O`, the MIC in data set [1] was 4 µg/mL (≈ 2.24 µM); in the data set with Staphylococcus aureus [2], 8 µg/mL (≈ 4.49 µM); against Pseudomonas aeruginosa, 8 µg/mL (≈ 4.49 µM); against Escherichia coli, 16 µg/mL (≈ 8.98 µM); against Bacillus cereus, 1 µg/mL (≈ 0.561 µM); against Enterococcus faecalis it was 8 µg/mL (≈ 4.49 µM). Besides, the minimal inhibitory concentration (MIC) with Staphylococcus aureus [3], against Staphylococcus aureus [4], with Staphylococcus aureus [5], against Staphylococcus aureus [6], in the data set with Staphylococcus aureus [7] and in the data set with Staphylococcus aureus [8] was 16 µg/mL (≈ 8.98 µM) in each case. Also, the Activity in data set [9] turned out to be 31.3 µM. For the same compound, the selectivity ratio in data set [10] and in data set [11] was 3.9 throughout.
For `CC(C)C[C@@H]1NC(=O)[C@H](CCCN)NC(=O)[C@H](C23CC4CC(CC(C4)C2)C3)NC(=O)[C@H](CCCN)NC(=O)[C@@H]2CCCN2C(=O)[C@@H](Cc2ccccc2)NC(=O)[C@H](CCCN)NC(=O)[C@H](CC23CC4CC(CC(C4)C2)C3)NC(=O)[C@H](CCCN)NC(=O)[C@H](C(C)C)NC(=O)[C@H](CCCN)NC(=O)[C@@H]2CCCN2C(=O)[C@@H](Cc2ccccc2)NC(=O)[C@H](CCCN)NC1=O`, the MIC is 4 µg/mL (≈ 2.24 µM) in data set [1]; 8 µg/mL (≈ 4.49 µM) in the data set on Staphylococcus aureus [2]; 16 µg/mL (≈ 8.98 µM) in the data set with Pseudomonas aeruginosa; 16 µg/mL (≈ 8.98 µM) against Escherichia coli; 4 µg/mL (≈ 2.24 µM) in the data set with Bacillus cereus; 16 µg/mL (≈ 8.98 µM) against Enterococcus faecalis. Also, the MIC in the data set on Staphylococcus aureus [3] amounted to 16 µg/mL (≈ 8.98 µM); in the data set on Staphylococcus aureus [4], 16 µg/mL (≈ 8.98 µM); with Staphylococcus aureus [5], 16 µg/mL (≈ 8.98 µM); against Staphylococcus aureus [6] it was 32 µg/mL (≈ 18 µM); in the data set with Staphylococcus aureus [7] it was 16 µg/mL (≈ 8.98 µM); in the data set on Staphylococcus aureus [8], 16 µg/mL (≈ 8.98 µM). For the same compound, in [9], the Activity stood at 31.3 µM. Further, the results for the selectivity ratio in [10] and in [11] were 3.9 and 2, respectively.
`CC(C)C[C@@H]1NC(=O)[C@H](CCCN)NC(=O)[C@H](C(C)C)NC(=O)[C@H](CCCN)NC(=O)[C@@H]2CCCN2C(=O)[C@@H](Cc2ccccc2)NC(=O)[C@H](CCCN)NC(=O)[C@H](CC(C)C)NC(=O)[C@H](CCCN)NC(=O)[C@H](C23CC4CC(CC(C4)C2)C3)NC(=O)[C@H](CCCN)NC(=O)[C@@H]2CCCN2C(=O)[C@@H](Cc2ccccc2)NC(=O)[C@H](CCCN)NC1=O`: the MIC was found to be 4 µg/mL (≈ 2.37 µM) in [1]; 16 µg/mL (≈ 9.47 µM) in the data set on Staphylococcus aureus [2]; 8 µg/mL (≈ 4.73 µM) with Pseudomonas aeruginosa; 16 µg/mL (≈ 9.47 µM) against Escherichia coli; 8 µg/mL (≈ 4.73 µM) against Bacillus cereus; 32 µg/mL (≈ 18.9 µM) in the data set on Enterococcus faecalis. The minimal inhibitory concentration (MIC) against Staphylococcus aureus [3] turned out to be 16 µg/mL (≈ 9.47 µM); against Staphylococcus aureus [4] it was 8 µg/mL (≈ 4.73 µM); in the data set with Staphylococcus aureus [5], 8 µg/mL (≈ 4.73 µM); with Staphylococcus aureus [6], 8 µg/mL (≈ 4.73 µM); with Staphylococcus aureus [7], 8 µg/mL (≈ 4.73 µM); against Staphylococcus aureus [8], 8 µg/mL (≈ 4.73 µM). Further, the Activity in [9] was determined as 125 µM. Besides, the selectivity ratio in [10] is 7.8; in data set [11], 15.6.
With `CC(C)[C@@H]1NC(=O)[C@H](CCCN)NC(=O)[C@@H]2CCCN2C(=O)[C@@H](Cc2ccccc2)NC(=O)[C@H](CCCN)NC(=O)[C@H](CC23CC4CC(CC(C4)C2)C3)NC(=O)[C@H](CCCN)NC(=O)[C@H](C23CC4CC(CC(C4)C2)C3)NC(=O)[C@H](CCCN)NC(=O)[C@@H]2CCCN2C(=O)[C@@H](Cc2ccccc2)NC(=O)[C@H](CCCN)NC(=O)[C@H](CC23CC4CC(CC(C4)C2)C3)NC(=O)[C@H](CCCN)NC1=O`, the minimum inhibitory concentration (MIC) in data set [1] worked out at 4 µg/mL (≈ 2.13 µM); in the data set on Staphylococcus aureus [2] it was 16 µg/mL (≈ 8.54 µM); in the data set with Pseudomonas aeruginosa it was 16 µg/mL (≈ 8.54 µM); against Escherichia coli, 32 µg/mL (≈ 17.1 µM); in the data set on Bacillus cereus, 4 µg/mL (≈ 2.13 µM); against Enterococcus faecalis, 8 µg/mL (≈ 4.27 µM). Also, the MIC with Staphylococcus aureus [3] was determined as 32 µg/mL (≈ 17.1 µM); in the data set with Staphylococcus aureus [4] it was 16 µg/mL (≈ 8.54 µM); in the data set on Staphylococcus aureus [5], 16 µg/mL (≈ 8.54 µM); in the data set with Staphylococcus aureus [6], 16 µg/mL (≈ 8.54 µM); with Staphylococcus aureus [7], 16 µg/mL (≈ 8.54 µM); against Staphylococcus aureus [8], 16 µg/mL (≈ 8.54 µM). Besides, the Activity in data set [9] amounted to 15.6 µM. Further, the selectivity ratio in data set [10] and in data set [11] was 1 in each case.
